Test results taken from ChEMBL document CHEMBL1126849, “Synthesis of A-ring fluorinated derivatives of (17 alpha,20E/Z)-[125I]iodovinylestradiols: effect on receptor binding and receptor-mediated target tissue uptake” (J Med Chem, 1993).

How the values were obtained:
[1] = test system: Rattus norvegicus; assay: Biodistribution in kidney of immature female rat after 1 hr administration of 3 micro Ci (111 kBq) in the presence of (+E2); assay type: ADME, organism-based; settings: in vivo
Summary of the method: (§1)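 Immature female Long Evans rats (21–24 days, 45–70 g), unanesthetized in retention cages, given 3 µCi (111 kBq) 125I-labeled steroid i.v. via lateral tail vein. Vehicle was ethanol diluted in saline containing 1% Tween-80, giving 9% ethanol final. The blocking group received 60 µg unlabeled estradiol co-injected. Rats were killed under ether by axillary bleeding, and tissues were KCl-washed and gamma-counted. Data are %ID/g, mean ± SE, n=3–5.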

[2] = test system: Rattus norvegicus; assay: Biodistribution in lungs of immature female rat after 1 hr administration of 3 micro Ci (111 kBq) in the absence of 60 microg estradiol; assay type: ADME, organism-based, Lung; settings: in vivo; summary of the method: as §1
[3] = test system: Rattus norvegicus; assay: Biodistribution in lungs of immature female rat after 3 hour administration of 3 micro Ci (111 kBq) in the absence of 60 microg estradiol; assay type: ADME, organism-based, Lung; settings: in vivo
Summary of the method: (§2)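 Immature female Long Evans rats (21–24 days, 45–70 g), three to five per group, given 125I-labeled steroid (3 μCi, 111 kBq) by lateral tail vein without anesthesia. Vehicle: ethanol diluted in saline with 1% Tween-80, final ethanol 9%, 0.22 μm filtered. +E2 groups received 60 μg unlabeled estradiol co-injected. Killed under ether at set times; tissues KCl-washed, blotted, weighed, gamma counted; %ID/g, mean with SE.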

[4] = test system: Rattus norvegicus; assay: Biodistribution in muscle of immature female rat after 1 hr administration of 3 micro Ci (111 kBq) in the absence of 60 microg estradiol; assay type: ADME, organism-based, Muscle tissue; settings: in vivo; summary of the method: as §2
[5] = test system: Rattus norvegicus; assay: Biodistribution in muscle of immature female rat after 1 hr administration of 3 micro Ci (111 kBq) in the presence of (+E2); assay type: ADME, organism-based, Muscle tissue; settings: in vivo; summary of the method: as §2
[6] = test system: Rattus norvegicus; assay: Biodistribution in muscle of immature female rat after 3 hour administration of 3 micro Ci (111 kBq) in the absence of 60 microg estradiol; assay type: ADME, organism-based, Muscle tissue; settings: in vivo; summary of the method: as §2
[7] = test system: Rattus norvegicus; assay: Biodistribution in spleen of immature female rat after 1 hr administration of 3 micro Ci (111 kBq) in the absence of 60 microg estradiol; assay type: ADME, organism-based; settings: in vivo; summary of the method: as §2
[8] = test system: Rattus norvegicus; assay: Biodistribution in spleen of immature female rat after 5 hour administration of 3 micro Ci (111 kBq) in the absence of 60 microg estradiol; assay type: ADME, organism-based; settings: in vivo; summary of the method: as §2
[9] = test system: Rattus norvegicus; assay: Biodistribution in blood of immature female rat after 12 hour administration of 3 micro Ci (111 kBq) in the absence of 60 microg estradiol; assay type: ADME, organism-based; settings: in vivo; summary of the method: as §1
[10] = test system: Rattus norvegicus; assay: Biodistribution in blood of immature female rat after 1 hr administration of 3 micro Ci (111 kBq) in the absence of 60 microg estradiol; assay type: ADME, organism-based; settings: in vivo; summary of the method: as §1
[11] = test system: Rattus norvegicus; assay: Biodistribution in blood of immature female rat after 1 hr administration of 3 micro Ci (111 kBq) in the presence of (+E2); assay type: ADME, organism-based; settings: in vivo; summary of the method: as §1
[12] = test system: Rattus norvegicus; assay: Biodistribution in blood of immature female rat after 3 hour administration of 3 micro Ci (111 kBq) in the absence of 60 microg estradiol; assay type: ADME, organism-based; settings: in vivo; summary of the method: as §1
[13] = test system: Rattus norvegicus; assay: Biodistribution in kidney of immature female rat after 3 hour administration of 3 micro Ci (111 kBq) in the absence of 60 microg estradiol; assay type: ADME, organism-based; settings: in vivo; summary of the method: as §1
[14] = test system: Rattus norvegicus; assay: Biodistribution in liver of immature female rat after 12 hour administration of 3 micro Ci (111 kBq) in the absence of 60 microg estradiol; assay type: ADME, organism-based; settings: in vivo; summary of the method: as §1
[15] = test system: Rattus norvegicus; assay: Biodistribution in liver of immature female rat after 1 hr administration of 3 micro Ci (111 kBq) in the absence of 60 microg estradiol; assay type: ADME, organism-based; settings: in vivo; summary of the method: as §1
[16] = test system: Rattus norvegicus; assay: Biodistribution in thyroid of immature female rat after 12 hour administration of 3 micro Ci (111 kBq) in the absence of 60 microg estradiol; assay type: ADME, organism-based, Thyroid gland; settings: in vivo; summary of the method: as §2
[17] = test system: Rattus norvegicus; assay: Biodistribution in thyroid of immature female rat after 1 hr administration of 3 micro Ci (111 kBq) in the absence of 60 microg estradiol; assay type: ADME, organism-based, Thyroid gland; settings: in vivo; summary of the method: as §2
[18] = test system: Rattus norvegicus; assay: Biodistribution in thyroid of immature female rat after 1 hr administration of 3 micro Ci (111 kBq) in the presence of (+E2); assay type: ADME, organism-based, Thyroid gland; settings: in vivo; summary of the method: as §2
[19] = test system: Rattus norvegicus; assay: Biodistribution in uterus / spleen, muscle, lungs of immature female rat after 1 hr administration of 3 micro Ci (111 kBq) in the presence of (+E2); assay type: ADME, organism-based; settings: in vivo
Summary of the method: (§3)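 Same in vivo procedure: immature female Long Evans rats (21–24 days), three to five per group, 3 μCi (111 kBq) tracer i.v. via tail vein in 9% ethanol/saline/1% Tween-80, ± 60 μg estradiol co-injected at 1 h. Uterus %ID/g (gamma counting) divided by blood, or by nontarget organ (muscle, spleen, lungs), %ID/g to give ratios.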

[20] = test system: Rattus norvegicus; assay: Biodistribution in uterus / spleen, muscle, lungs of immature female rat after 3 hour administration of 3 micro Ci (111 kBq) in the absence of 60 microg estradiol; assay type: ADME, organism-based; settings: in vivo
Summary of the method: (§4)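 Immature female Long Evans rats (21–24 days, 45–70 g), 3–5 per group, unanesthetized in retention cages, given 3 μCi (111 kBq) 125I-labeled steroid by lateral tail vein. Vehicle: ethanol diluted with saline containing 1% Tween-80, final ethanol 9%. +E2 group co-injected 60 μg unlabeled estradiol (1 h only). Killed under ether; tissues KCl-washed, weighed, gamma-counted. Output: %ID/g (mean, SE) and uterus to blood or nontarget (muscle, spleen, lungs) ratios.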

[21] = test system: Rattus norvegicus; assay: Biodistribution in uterus / spleen, muscle, lungs of immature female rat after 5 hour administration of 3 micro Ci (111 kBq) in the absence of 60 microg estradiol; assay type: ADME, organism-based; settings: in vivo; summary of the method: as §4
[22] = test system: Rattus norvegicus; assay: Biodistribution in uterus of immature female rat after 12 hour administration of 3 micro Ci (111 kBq) in the absence of 60 microg estradiol; assay type: ADME, organism-based; settings: in vivo; summary of the method: as §4
[23] = test system: Rattus norvegicus; assay: Biodistribution in uterus of immature female rat after 1 hr administration of 3 micro Ci (111 kBq) in the presence of (+E2); assay type: ADME, organism-based; settings: in vivo; summary of the method: as §4
[24] = test system: Rattus norvegicus; assay: Biodistribution in uterus of immature female rat after 5 hour administration of 3 micro Ci (111 kBq) in the absence of 60 microg estradiol; assay type: ADME, organism-based; settings: in vivo; summary of the method: as §4
[25] = test system: Rattus norvegicus; assay: Biodistribution in thyroid of immature female rat after 3 hour administration of 3 micro Ci (111 kBq) in the absence of 60 microg estradiol; assay type: ADME, organism-based, Thyroid gland; settings: in vivo; summary of the method: as §2
[26] = test system: Rattus norvegicus; assay: Biodistribution in uterus / blood of immature female rat after 12 hour administration of 3 micro Ci (111 kBq) in the absence of 60 microg estradiol; assay type: ADME, organism-based; settings: in vivo; summary of the method: as §3
[27] = target: T1, Estrogen receptor (Mus musculus) (UniProt O08537+P19785); assay: Relative binding affinity (RBA) for murine cytoplasmic estrogen receptor at 25 degree C for 2 hr; assay type: protein assay
T1 sequence (O08537 whole entry, looked up): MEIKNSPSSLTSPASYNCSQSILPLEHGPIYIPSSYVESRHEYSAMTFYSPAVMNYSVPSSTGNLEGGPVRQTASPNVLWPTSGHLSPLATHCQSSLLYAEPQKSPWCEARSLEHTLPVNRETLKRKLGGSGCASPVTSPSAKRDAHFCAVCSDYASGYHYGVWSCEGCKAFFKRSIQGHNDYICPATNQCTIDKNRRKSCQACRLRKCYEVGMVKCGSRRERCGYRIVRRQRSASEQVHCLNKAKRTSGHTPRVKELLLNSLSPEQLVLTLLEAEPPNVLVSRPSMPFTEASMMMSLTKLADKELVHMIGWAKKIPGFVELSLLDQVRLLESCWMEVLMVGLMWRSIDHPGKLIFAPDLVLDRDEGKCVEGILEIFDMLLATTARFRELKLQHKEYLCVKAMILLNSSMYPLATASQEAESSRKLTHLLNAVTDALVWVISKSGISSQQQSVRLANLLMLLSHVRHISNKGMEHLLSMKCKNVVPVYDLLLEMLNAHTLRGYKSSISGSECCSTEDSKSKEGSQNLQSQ
T1 sequence (P19785 whole entry, looked up): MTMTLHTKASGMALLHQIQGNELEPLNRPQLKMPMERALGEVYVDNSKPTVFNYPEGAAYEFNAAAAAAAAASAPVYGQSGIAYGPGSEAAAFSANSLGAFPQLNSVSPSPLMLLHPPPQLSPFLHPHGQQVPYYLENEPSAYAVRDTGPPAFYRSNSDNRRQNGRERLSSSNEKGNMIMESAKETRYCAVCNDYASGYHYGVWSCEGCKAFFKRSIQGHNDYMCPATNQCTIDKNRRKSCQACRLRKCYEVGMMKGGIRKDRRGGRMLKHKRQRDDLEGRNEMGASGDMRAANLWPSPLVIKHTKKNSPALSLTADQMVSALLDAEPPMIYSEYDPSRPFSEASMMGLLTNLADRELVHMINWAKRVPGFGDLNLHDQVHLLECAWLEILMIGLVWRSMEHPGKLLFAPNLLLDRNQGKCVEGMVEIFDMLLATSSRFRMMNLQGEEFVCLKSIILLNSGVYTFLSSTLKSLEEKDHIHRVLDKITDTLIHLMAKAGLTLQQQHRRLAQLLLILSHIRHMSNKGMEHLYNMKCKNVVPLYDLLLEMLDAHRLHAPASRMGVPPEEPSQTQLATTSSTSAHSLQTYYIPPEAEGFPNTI
Summary of the method: (§5)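 Murine uterine cytoplasmic extract incubated 2 h at 4 °C or at 25 °C with 20 nM [3H]estradiol and competitors at 2 nM–20 μM. RBA is taken as 100 × the ratio of competitor to unlabeled estradiol concentration needed for 50% competition of specific [3H]estradiol binding.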

[28] = target: T1, Estrogen receptor (Mus musculus); assay: Relative binding affinity (RBA) for murine cytoplasmic estrogen receptor at 4C for 18 hr; assay type: protein assay
Summary of the method: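 Competitive binding on murine uterine cytoplasmic extract with 20 nM [3H]estradiol and competitor steroids at 2 nM–20 μM, incubated 18 h at 0–4 °C. RBA = 100 × ratio of […] concentration giving 50% competition for specific binding. Mean of three experiments with SD.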

[29] = target: T1, Estrogen receptor (Mus musculus); assay: Relative binding affinity (RBA) for murine cytoplasmic estrogen receptor at 4C for 2 hr; assay type: protein assay; summary of the method: as §5

Row | Compound | ID/g [1] | ID/g [2] | ID/g [3] | ID/g [4] | ID/g [5] | ID/g [6] | ID/g [7] | ID/g [8] | ID/g [9] | ID/g [10] | ID/g [11] | ID/g [12] | ID/g [13] | ID/g [14] | ID/g [15] | ID/g [16] | ID/g [17] | ID/g [18] | ID/g [22] | ID/g [23] | also measured
1 | C[C@]12CC[C@@H]3c4ccc(O)c(F)c4CC[C@H]3[C@@H]1CC[C@@]2(O)/C=C\I | 0.85% | 1.89% | 0.85% | 1.26% | 0.51% | 0.82% | 1.02% | 0.4% | 0.24% | 0.71% | 0.55% | 0.48% | 0.82% | 1.78% | 3.49% | 488% | 42.2% | 50.6% | 6.02% | 0.86% | uterus-to-nontarget tissue uptake ratio [19]: 1.21%; Uterus to nontarget tissue (spleen, muscle, lungs) uptake ratio [20]: 12.16%; uterus to nontarget tissue ratio [21]: 28.59%; ID/g [24]: 10.22%; ID/g [25]: 87.39%; Uterus-to-blood radioactivity ratio (dimensionless) [26]: 27.32%; RBA [27]: 203; RBA [28]: 66.9; RBA [29]: 47.4
2 | C[C@@H]1Cc2c(ccc(O)c2F)[C@H]2CC[C@@]3(C)[C@@H](CC[C@@]3(O)/C=C/I)[C@H]12 | 1.82% | 1.47% | 0.93% | 0.75% | 0.97% | 0.43% | 0.68% | 0.8% | 0.17% | 0.38% | 0.44% | 0.32% | 0.95% | 1.57% | 4.36% | 217% | 61% | 56% | 3.02% | 1.14% | uterus-to-nontarget tissue uptake ratio [19]: 0.85%; Uterus to nontarget tissue (spleen, muscle, lungs) uptake ratio [20]: 7.15%; uterus to nontarget tissue ratio [21]: 9.38%; ID/g [24]: 6.44%; ID/g [25]: 70%; Uterus-to-blood radioactivity ratio (dimensionless) [26]: 17.87%
3 | C[C@@H]1Cc2c(ccc(O)c2F)[C@H]2CC[C@@]3(C)[C@@H](CC[C@@]3(O)/C=C\I)[C@H]12 | 0.79% | 0.71% | 0.46% | 0.45% | 0.44% | 0.28% | 1.16% | 0.57% | 0.21% | 0.44% | 0.45% | 0.39% | 0.85% | 0.8% | 1.35% | 898% | 145% | 98% | 3.45% | 0.5% | uterus-to-nontarget tissue uptake ratio [19]: 0.88%; Uterus to nontarget tissue (spleen, muscle, lungs) uptake ratio [20]: 8.32%; ID/g [21]: 9.44%; ID/g [24]: 4.39%; ID/g [25]: 304%; Uterus-to-blood radioactivity ratio (dimensionless) [26]: 16.64%
4 | C[C@]12CC[C@@H]3c4cc(F)c(O)cc4CC[C@H]3[C@@H]1CC[C@@]2(O)/C=C/I | 0.66% | 1% | 0.48% | 0.73% | 0.54% | 0.37% | 0.57% | 0.27% | 0.08% | 0.53% | 0.49% | 0.42% | 0.47% | 1.58% | 3.95% | 163% | 27% | 22% | 0.08% | 0.52% | ID/g [24]: 0.34%; ID/g [25]: 39.1%; RBA [27]: 5.3; RBA [28]: 6.2; RBA [29]: 30.4
